Tests used:
NCI-H460 [1] = experiment: Growth inhibition of human NCI-H460 cells assessed as cell growth at 10 uM incubated for 48 hrs by sulforhodamine B assay; assay type: functional; details: NCI-H460, 48 h, read-out: Activity
[2] = Growth inhibition of human COLO205 cells assessed as cell growth at 10^-6 M incubated for 48 hrs by sulforhodamine B assay; assay type: functional; details: COLO 205, 48 h, read-out: Activity
How it was run: (§1)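 Cells seeded at 5,000–40,000/well according to doubling time and preincubated 24 h at 37 °C, 5% CO2. Time-zero plates were TCA-fixed. DMSO concentrate was diluted in medium with 50 µg/ml gentamicin to give five concentrations (10-fold or ½ log steps), then exposed 48 h. Cells were TCA-fixed, stained with 0.4% SRB and read at 515 nm. Percent growth was taken against time-zero and control; GI50, TGI and LC50 derived.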

EKVX = experiment: Growth inhibition of human EKVX cells incubated for 48 hrs by sulforhodamine B assay; assay type: functional; how it was run: as §1
[3] = Growth inhibition of human HOP92 cells incubated for 48 hrs by sulforhodamine B assay; assay type: functional; details: HOP-92, 48 h; how it was run: as §1
[4] = Growth inhibition of human SNB19 cells assessed as cell growth at 10^-8 M incubated for 48 hrs by sulforhodamine B assay; assay type: functional; details: SNB-19, 48 h, read-out: Activity
NCI-H460 [5] = experiment: Growth inhibition of human NCI-H460 cells assessed as cell growth at 10^-8 M incubated for 48 hrs by sulforhodamine B assay; assay type: functional; details: NCI-H460, 48 h, read-out: Activity
K562 [6] = experiment: Growth inhibition of human K562 cells assessed as cell growth at 10^-6 M incubated for 48 hrs by sulforhodamine B assay; assay type: functional; details: K562, 48 h, read-out: Activity
KM12 = experiment: Growth inhibition of human KM12 cells assessed as cell growth at 10^-7 M incubated for 48 hrs by sulforhodamine B assay; assay type: functional; details: KM12, 48 h, read-out: Activity
[7] = Growth inhibition of human melanoma cells incubated for 48 hrs by sulforhodamine B assay; assay type: functional; details: Melanoma cell; for CC50: read-out: LC50 (the source's name)
NCI-H226 = experiment: Growth inhibition of human NCI-H226 cells assessed as cell growth at 10^-4 M incubated for 48 hrs by sulforhodamine B assay; assay type: functional; details: NCI-H226, 48 h, read-out: Activity
[8] = Growth inhibition of human OVCAR3 cells assessed as cell growth at 10 uM incubated for 48 hrs by sulforhodamine B assay; assay type: functional; details: OVCAR-3, 48 h, read-out: Activity
MCF7 [9] = experiment: Growth inhibition of human MCF7 cells assessed as cell growth at 10^-7 M incubated for 48 hrs by sulforhodamine B assay; assay type: functional; details: MCF7, 48 h, read-out: Activity
[10] = Growth inhibition of human SKOV3 cells incubated for 48 hrs by sulforhodamine B assay; assay type: functional; details: SK-OV-3, 48 h
How it was run: (§2)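 Cells were plated at 5,000–40,000 per well according to doubling time and preincubated 24 h at 37 °C in 5% CO2; time-zero plates were then TCA-fixed. Five concentrations (10-fold or ½-log dilutions, DMSO stock) were incubated 48 h. Cells were TCA-fixed, stained with 0.4% SRB and read at 515 nm. GI50 was taken where [(Ti−Tz)/(C−Tz)]×100 = 50.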

[11] = Growth inhibition of human SNB19 cells incubated for 48 hrs by sulforhodamine B assay; assay type: functional; details: SNB-19, 48 h; how it was run: as §2
Albumin = Albumin (Bos taurus, UniProt P02769); experiment: Binding affinity to bovine serum albumin assessed as red shift in emission intensity up to 20 uM by fluorescence spectroscopic analysis relative to control; assay type: ADME; details: cattle, isolated protein
How it was run: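 Fluorescence titration of 10 µM BSA in 0.1 M phosphate buffer pH 7.4 with compound at 0–20 µM, diluted from DMSO stocks. Excitation 280 nm, slit 10 nm, 1 cm quartz cell, 300 K. Changes in the 350 nm Trp emission, new bands near 370–373 nm and isoemissive points are read against BSA alone.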

SK-MEL-5 = experiment: Growth inhibition of human SK-MEL-5 cells assessed as cell growth at 10 uM incubated for 48 hrs by sulforhodamine B assay; assay type: functional; details: SK-MEL-5, 48 h, read-out: Activity
[12] = Growth inhibition of human OVCAR3 cells incubated for 48 hrs by sulforhodamine B assay; assay type: functional; details: OVCAR-3, 48 h; how it was run: as §2
[13] = Growth inhibition of human HL-60(TB) cells assessed as cell growth at 10^-8 M incubated for 48 hrs by sulforhodamine B assay; assay type: functional; details: HL-60, 48 h, read-out: Activity
How it was run: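 Cells plated at 5,000–40,000/well according to doubling time and preincubated 24 h at 37 °C, 5% CO₂, with time-zero plates TCA-fixed. Drugs were kept as DMSO concentrates at 400× the top concentration and diluted in medium with 50 µg/ml gentamicin. Five 10-fold or ½-log dilutions were run for 48 h, followed by SRB staining and A515. Percent growth = (Ti−Tz)/(C−Tz)×100, or (Ti−Tz)/Tz×100 when Ti<Tz.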

HT-29 = experiment: Growth inhibition of human HT-29 cells assessed as cell growth at 10^-7 M incubated for 48 hrs by sulforhodamine B assay; assay type: functional; details: HT-29, 48 h, read-out: Activity
MCF7 [14] = experiment: Growth inhibition of human MCF7 cells assessed as cell growth at 10^-5 M incubated for 48 hrs by sulforhodamine B assay; assay type: functional; details: MCF7, 48 h, read-out: Activity
Malme-3M = experiment: Growth inhibition of human MALME-3M cells assessed as cell growth at 10^-4 M incubated for 48 hrs by sulforhodamine B assay; assay type: functional; details: read-out: Activity
[15] = Growth inhibition of human RXF393 cells assessed as cell growth at 10^-8 M incubated for 48 hrs by sulforhodamine B assay; assay type: functional; details: RXF 393, 48 h, read-out: Activity
K562 [16] = experiment: Growth inhibition of human K562 cells assessed as cell growth at 10^-8 M incubated for 48 hrs by sulforhodamine B assay; assay type: functional; details: K562, 48 h, read-out: Activity
[17] = read-out: LC50 (the source's name)
[18] = read-out: pLC50 (the source's name) (converted)

Chain of Albumin (P02769 whole entry): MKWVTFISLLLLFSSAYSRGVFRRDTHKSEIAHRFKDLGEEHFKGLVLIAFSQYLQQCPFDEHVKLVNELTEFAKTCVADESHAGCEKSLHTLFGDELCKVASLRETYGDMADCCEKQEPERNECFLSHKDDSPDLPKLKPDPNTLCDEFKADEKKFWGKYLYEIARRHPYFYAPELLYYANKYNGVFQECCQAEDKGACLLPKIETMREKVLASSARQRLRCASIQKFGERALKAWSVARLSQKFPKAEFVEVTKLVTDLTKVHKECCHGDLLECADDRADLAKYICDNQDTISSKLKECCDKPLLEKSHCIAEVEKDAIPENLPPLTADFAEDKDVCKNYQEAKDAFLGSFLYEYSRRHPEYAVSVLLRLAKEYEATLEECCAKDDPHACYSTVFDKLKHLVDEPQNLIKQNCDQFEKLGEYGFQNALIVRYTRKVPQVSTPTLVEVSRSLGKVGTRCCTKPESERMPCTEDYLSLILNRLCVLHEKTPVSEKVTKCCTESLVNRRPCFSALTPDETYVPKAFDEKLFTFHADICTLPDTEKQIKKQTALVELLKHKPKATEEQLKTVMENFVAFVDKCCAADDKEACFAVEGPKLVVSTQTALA

In the case of c1ccc(-c2nc(Nc3ccc(-c4nc5ccccc5[nH]4)cc3)nc(N3CCOCC3)n2)cc1, the growth at 10 µM (NCI-H460 [1]) is reported as -67.2%, the growth at 1 µM [2] is reported as 72% and the GI50 (EKVX; read-out: GI50) is reported as 1.59 µM. For the same molecule, the LC50 (EKVX; read-out: LC50) was 7.33 µM, the TGI (EKVX; read-out: TGI) was 3.42 µM and the GI50 (EKVX; read-out: pGI50 (converted)) was 1.58 µM. For the same molecule, the LC50 (EKVX; read-out: pLC50 (converted)) was 7.41 µM, the TGI (EKVX; read-out: pTGI (converted)) was 3.39 µM and the GI50 ([3]; read-out: GI50) was 1.38 µM. For the same molecule, the LC50 (concentration killing 50% of starting cells) ([3]; read-out: LC50) was 6.73 µM, the TGI ([3]; read-out: TGI) was 3.05 µM and the GI50 ([3]; read-out: pGI50 (converted)) was 1.38 µM. The LC50 (concentration killing 50% of starting cells) ([3]; read-out: pLC50 (converted)) was 6.76 µM, the TGI ([3]; read-out: pTGI (converted)) was 3.02 µM and the growth at 0.01 µM [4] was 98%. For the same molecule, the growth at 0.01 µM (NCI-H460 [5]) was 103%, the growth at 1 µM (K562 [6]) was -2% and the growth at 0.1 µM (KM12) was 97%. For the same molecule, the GI50 [7] was 1.56 µM, the TGI [7] was 3.18 µM and the CC50 [7] was 6.52 µM. For the same molecule, the growth at 100 µM (NCI-H226) was -59%, the growth at 10 µM [8] was -73.4% and the growth at 0.1 µM (MCF7 [9]) was 92%. It also gave a GI50 ([10]; read-out: GI50) of 2.11 µM, a CC50 [10, 17] of 8.47 µM and a TGI ([10]; read-out: TGI) of 4.23 µM. For the same molecule, the GI50 ([10]; read-out: pGI50 (converted)) was 2.09 µM, the CC50 [10, 18] was 8.51 µM and the TGI ([10]; read-out: pTGI (converted)) was 4.27 µM. For the same molecule, the GI50 ([11]; read-out: GI50) was 1.96 µM, the TGI ([11]; read-out: TGI) was 4.32 µM and the GI50 ([11]; read-out: pGI50 (converted)) was 1.95 µM. For the same molecule, the TGI ([11]; read-out: pTGI (converted)) was 4.37 µM, the Activity (Albumin) was 20 nm and the growth at 10 µM (SK-MEL-5) was -95.4%. For the same molecule, the GI50 ([12]; read-out: GI50) was 1.52 µM, the CC50 [12, 17] was 5.83 µM and the TGI ([12]; read-out: TGI) was 2.98 µM. For the same molecule, the GI50 ([12]; read-out: pGI50 (converted)) was 1.51 µM, the CC50 [12, 18] was 5.89 µM and the TGI ([12]; read-out: pTGI (converted)) was 2.95 µM. It also gave a growth at 0.01 µM [13] of 73%, a growth at 0.1 µM (HT-29) of 108% and a growth at 10 µM (MCF7 [14]) of -57%. The growth at 100 µM (Malme-3M) was -54%, the growth at 0.01 µM [15] was 97% and the growth at 0.01 µM (K562 [16]) was 86%.
For Fc1ccc(-c2nc(Nc3ccc(-c4nc5ccccc5[nH]4)cc3)nc(N3CCOCC3)n2)cc1, the growth at 10 µM (NCI-H460 [1]) was 0.13%, the growth at 1 µM [2] was 92% and the GI50 (EKVX; read-out: GI50) was 2.6 µM. For the same molecule, the LC50 (EKVX; read-out: LC50) was over 100 µM, the TGI (EKVX; read-out: TGI) was over 100 µM and the GI50 (EKVX; read-out: pGI50 (converted)) was 2.63 µM. It also gave an LC50 (EKVX; read-out: pLC50 (converted)) of over 100 µM, a TGI (EKVX; read-out: pTGI (converted)) of over 100 µM and a GI50 ([3]; read-out: GI50) of 1.8 µM. It also gave an LC50 (concentration killing 50% of starting cells) ([3]; read-out: LC50) of 7.76 µM, a TGI ([3]; read-out: TGI) of 3.74 µM and a GI50 ([3]; read-out: pGI50 (converted)) of 1.82 µM. The LC50 (concentration killing 50% of starting cells) ([3]; read-out: pLC50 (converted)) was 7.76 µM, the TGI ([3]; read-out: pTGI (converted)) was 3.72 µM and the growth at 0.01 µM [4] was 102%. The growth at 0.01 µM (NCI-H460 [5]) was 104%, the growth at 1 µM (K562 [6]) was 101% and the growth at 0.1 µM (KM12) was 98%. The GI50 [7] was 1.91 µM, the TGI [7] was 4.04 µM and the CC50 [7] was 7.43 µM. For the same molecule, the growth at 100 µM (NCI-H226) was -50%, the growth at 10 µM [8] was 5.15% and the growth at 0.1 µM (MCF7 [9]) was 89%. For the same molecule, the GI50 ([10]; read-out: GI50) was 2.37 µM, the CC50 [10, 17] was over 100 µM and the TGI ([10]; read-out: TGI) was 5.53 µM. It also gave a GI50 ([10]; read-out: pGI50 (converted)) of 2.34 µM, a CC50 [10, 18] of over 100 µM and a TGI ([10]; read-out: pTGI (converted)) of 5.5 µM. It also gave a GI50 ([11]; read-out: GI50) of 3.49 µM, a CC50 [11, 17] of over 100 µM and a TGI ([11]; read-out: TGI) of over 100 µM. The GI50 ([11]; read-out: pGI50 (converted)) was 3.47 µM, the CC50 [11, 18] was over 100 µM and the TGI ([11]; read-out: pTGI (converted)) was over 100 µM. It also gave an Activity (Albumin) of 23 nm, a growth at 10 µM (SK-MEL-5) of -90.7% and a GI50 ([12]; read-out: GI50) of 1.82 µM. It also gave a TGI ([12]; read-out: TGI) of 3.91 µM, a GI50 ([12]; read-out: pGI50 (converted)) of 1.82 µM and a TGI ([12]; read-out: pTGI (converted)) of 3.89 µM. For the same molecule, the growth at 0.01 µM [13] was 92%, the growth at 0.1 µM (HT-29) was 96% and the growth at 10 µM (MCF7 [14]) was 1%. For the same molecule, the growth at 100 µM (Malme-3M) was -58%, the growth at 0.01 µM [15] was 102% and the growth at 0.01 µM (K562 [16]) was 104%.
